ChEMBL document CHEMBL4428038, “Overcoming chloroquine resistance in malaria: Design, synthesis and structure-activity relationships of novel chemoreversal agents” (Eur J Med Chem, 2016)
Converted amounts (≈) assume the structure as drawn. The source made the active and inactive calls. The calls are words filed in the database; no cut-off is given here.

How the values were obtained:
Plasmodium falciparum K1 [1] = assay: Inhibition of CRT CVIET haplotype mutant in Plasmodium falciparum K1 isolate MRA-159 infected in erythrocytes assessed as chloroquine-coumarin probe accumulation at 10 uM after 10 hrs by Hoechst 33342 staining based flow cytometry (reference value: 35.57 +/- 3.84%); assay type: cell-based; design: scale not given: the % may be the effect or the level left
How it was run: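 Infected erythrocyte cultures at 2.5% hematocrit and 7–12% parasitemia, synchronized to late-ring/early-trophozoite stage, were incubated with chloroquine-coumarin probe plus test agent for 10 h at 37 C. Cells were then washed, resuspended in PBS and read by flow cytometry (405 nm excitation, 450/50 filter). Hoechst-stained duplicate wells set parasitemia. Uptake = % infected erythrocytes fluorescent. Controls: PBS (negative), desipramine and parent compound (positive). ≥3 independent experiments; mean ± SEM.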

Plasmodium falciparum [2] = assay: Potentiation of chloroquine-induced antimalarial activity against chloroquine-sensitive Plasmodium falciparum 3D7 isolate MRA-102 assessed as reduction in chloroquine IC50 at 500 nM relative to chloroquine alone; assay type: functional
Plasmodium falciparum [3] = assay: Potentiation of chloroquine-induced antimalarial activity against chloroquine-sensitive Plasmodium falciparum HB3 isolate MRA-155 assessed as reduction in chloroquine IC50 at 500 nM relative to chloroquine alone; assay type: functional
[4] = test system: Plasmodium falciparum 7G8; assay: Inhibition of CRT SVMNT haplotype mutant in intermediate chloroquine-resistant Plasmodium falciparum 7G8 isolate MRA-154 t assessed as reversal of chloroquine resistance by measuring reduction in chloroquine IC50 at 500 nM relative to chloroquine alone
Plasmodium falciparum K1 [5] = assay: Inhibition of CRT CVIET haplotype mutant in chloroquine-resistant Plasmodium falciparum K1 isolate MRA-159 assessed as reversal of chloroquine resistance by measuring reduction in chloroquine IC50 at 500 nM relative to chloroquine alone
[6] = test system: T1, Chloroquine resistance transporter (Plasmodium falciparum), Q9N623 [K76T]; assay: Inhibition of CRT K76T mutant in chloroquine-resistant Plasmodium falciparum Dd2 isolate MRA-156 assessed as reversal of chloroquine resistance by measuring reduction in chloroquine IC50 at 500 nM relative to chloroquine alone
T1 sequence (whole entry): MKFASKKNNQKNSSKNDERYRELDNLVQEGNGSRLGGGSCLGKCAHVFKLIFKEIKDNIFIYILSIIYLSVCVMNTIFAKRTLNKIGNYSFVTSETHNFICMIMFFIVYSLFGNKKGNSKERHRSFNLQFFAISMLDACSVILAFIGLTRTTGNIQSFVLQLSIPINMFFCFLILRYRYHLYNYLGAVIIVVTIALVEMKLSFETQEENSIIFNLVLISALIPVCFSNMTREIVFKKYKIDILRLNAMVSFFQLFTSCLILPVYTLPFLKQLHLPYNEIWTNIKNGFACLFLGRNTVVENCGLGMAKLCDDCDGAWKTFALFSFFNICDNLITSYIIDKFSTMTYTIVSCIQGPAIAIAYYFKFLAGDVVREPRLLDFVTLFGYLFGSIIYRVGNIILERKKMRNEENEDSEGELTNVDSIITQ

[7] = test system: T1, Chloroquine resistance transporter (Plasmodium falciparum), Q9N623 [K76T]; assay: Inhibition of CRT K76T mutant in chloroquine/artemisinin-resistant Plasmodium falciparum ARS233 assessed as reversal of chloroquine resistance by measuring reduction in chloroquine IC50 at 500 nM relative to chloroquine alone
[8] = test system: T1, Chloroquine resistance transporter (Plasmodium falciparum), Q9N623 [K76T]; assay: Inhibition of CRT K76T mutant in chloroquine/artemisinin-resistant Plasmodium falciparum ARS272 assessed as reversal of chloroquine resistance by measuring reduction in chloroquine IC50 at 500 nM relative to chloroquine alone
[9] = test system: T1, Chloroquine resistance transporter (Plasmodium falciparum), Q9N623 [K76T]; assay: Inhibition of CRT K76T mutant in chloroquine-resistant Plasmodium falciparum NHP4559 assessed as reversal of chloroquine resistance by measuring reduction in chloroquine IC50 at 500 nM relative to chloroquine alone
[10] = test system: T1, Chloroquine resistance transporter (Plasmodium falciparum), Q9N623 [K76T]; assay: Inhibition of CRT K76T mutant in chloroquine/artemisinin-resistant Plasmodium falciparum NHP4773 assessed as reversal of chloroquine resistance by measuring reduction in chloroquine IC50 at 500 nM relative to chloroquine alone
Plasmodium falciparum [11] = assay: Intrinsic antimalarial activity against chloroquine-sensitive Plasmodium falciparum 3D7 isolate MRA-102 assessed as reduction in parasite viability at 500 nM; assay type: functional, organism-based
Plasmodium falciparum [12] = assay: Intrinsic antimalarial activity against chloroquine-sensitive Plasmodium falciparum HB3 isolate MRA-155 assessed as reduction in parasite viability at 500 nM; assay type: functional, organism-based
Plasmodium falciparum [13] = assay: Intrinsic antimalarial activity against intermediate chloroquine-resistant Plasmodium falciparum 7G8 isolate MRA-154 harboring CRT SVMNT haplotype mutant assessed as reduction in parasite viability at 500 nM; assay type: functional, organism-based
Plasmodium falciparum [14] = assay: Intrinsic antimalarial activity against chloroquine-resistant Plasmodium falciparum K1 isolate MRA-159 harboring CRT CVIET haplotype mutant assessed as reduction in parasite viability at 500 nM; assay type: functional, organism-based
Plasmodium falciparum [15] = assay: Intrinsic antimalarial activity against chloroquine-resistant Plasmodium falciparum Dd2 isolate MRA-156 harboring CRT K76T mutant assessed as reduction in parasite viability at 500 nM; assay type: functional, organism-based
Plasmodium falciparum [16] = assay: Intrinsic antimalarial activity against chloroquine/artemisinin-resistant Plasmodium falciparum ARS233 harboring CRT K76T mutant assessed as reduction in parasite viability at 500 nM; assay type: functional, organism-based
Plasmodium falciparum [17] = assay: Intrinsic antimalarial activity against chloroquine/artemisinin-resistant Plasmodium falciparum ARS272 harboring CRT K76T mutant assessed as reduction in parasite viability at 500 nM; assay type: functional, organism-based
Plasmodium falciparum [18] = assay: Intrinsic antimalarial activity against chloroquine-resistant Plasmodium falciparum NHP4559 harboring CRT K76T mutant assessed as reduction in parasite viability at 500 nM; assay type: functional, organism-based
Plasmodium falciparum [19] = assay: Intrinsic antimalarial activity against chloroquine/artemisinin-resistant Plasmodium falciparum NHP4773 harboring CRT K76T mutant assessed as reduction in parasite viability at 500 nM; assay type: functional, organism-based
[20] = Resistance index, ratio of chloroquine IC50 for intermediate chloroquine-resistant Plasmodium falciparum 7G8 isolate MRA-154 CRT SVMNT haplotype mutant to chloroquine IC50 for chloroquine-sensitive Plasmodium falciparum 3D7 isolate MRA-102 at 500 nM
How it was run: (§1)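 Chloroquine IC50 was measured with the chemoreversal agent fixed at 500 nM in K1 or 7G8 and in sensitive 3D7 (means, n = 3). The resistance ratio is the chloroquine IC50 in K1 or 7G8 divided by the chloroquine IC50 in 3D7.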

[21] = Resistance index, ratio of chloroquine IC50 for chloroquine-resistant Plasmodium falciparum K1 isolate MRA-159 CRT CVIET haplotype mutant to chloroquine IC50 for chloroquine-sensitive Plasmodium falciparum 3D7 isolate MRA-102 at 500 nM; how it was run: as §1
TAMH = assay: Cytotoxicity against TAMH assessed as reduction in cell viability by CellTiter-Glo assay; assay type: cell-based; conditions: Mus musculus
How it was run: (§2)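 For TAMH (hepatocyte line) and AC10 (cardiomyocyte line), viability was read by ATP luminescence (CellTiter-Glo), and the value reported is IC50.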

[22] = Therapeutic index, ratio of IC50 for TAMH to EC50 for chloroquine-resistant Plasmodium falciparum K1 isolate MRA-159 CRT CVIET haplotype mutant; assay type: toxicity; conditions: mouse, TAMH cells; read-out: Ratio IC50/EC50
How it was run: (§3)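 Host-cell IC50 was measured by ATP-luminescence viability assay in TAMH hepatocytes (mean of n = 4 independent determinations) or AC10 cardiomyocytes. Each IC50 was divided by the K1 EC50, the concentration of chemoreversal agent that halves the chloroquine concentration needed for 50% parasite inhibition.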

[23] = Aqueous kinetic solubility of compound in pH 7.4 solution incubated for 24 hrs; assay type: physicochemical; conditions: for solubility kinetic at 24 h: aqueous solution pH 7.4, pH 7.4, read-out: Kinetic_solubility
[24] = Permeability of compound incubated for 6 hrs at pH 7.4 by PAMPA; assay type: ADME; conditions: read-out: Peff
[25] = Permeability of compound incubated for 16 hrs at pH 7.4 by PAMPA; assay type: ADME; conditions: read-out: Peff
[26] = Inhibition of CRT CVIET haplotype mutant in Plasmodium falciparum K1 isolate MRA-159 infected in erythrocytes assessed as reversal of chloroquine resistance by measuring reduction in chloroquine IC50 by Hoechst 33342 staining based flow cytometry; assay type: cell-based
How it was run: (§4)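 Chloroquine IC50 was determined in the presence of a fixed 500 nM chemoreversal agent, against chloroquine alone. The RMI is the ratio of chloroquine IC50 with agent to chloroquine IC50 alone. Mean of n = 3; two-tailed t test versus chloroquine without agent.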

[27] = Inhibition of CRT CVIET haplotype mutant in chloroquine-resistant Plasmodium falciparum K1 isolate MRA-159 assessed as reversal of chloroquine resistance by measuring reduction in chloroquine IC50 relative to chloroquine alone; how it was run: as §4
[28] = Cytotoxicity against human AC10 cells assessed as reduction in cell viability by CellTiter-Glo assay; assay type: cell-based; how it was run: as §2
[29] = Therapeutic index, ratio of IC50 for human AC10 cells to EC50 for chloroquine-resistant Plasmodium falciparum K1 isolate MRA-159 CRT CVIET haplotype mutant; assay type: toxicity; conditions: read-out: Ratio IC50/EC50; how it was run: as §3
[30] = Solubility of compound in DMSO at 10 uM; assay type: physicochemical
How it was run: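 Solubility judged under the probe-3 uptake assay conditions. DMSO stocks were stored in aliquots and diluted to working concentration with PBS, protected from light. The compound was added to K1 parasite cultures (2.5% hematocrit, late-ring/early-trophozoite stage) with 6 of fluorescent CQ probe and incubated for 10 h at 37 °C.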

SMILES | Activity (Plasmodium falciparum K1 [1]) [%] | Ratio IC50 (Plasmodium falciparum [2]) | Ratio IC50 (Plasmodium falciparum [3]) | Ratio IC50 [4] | Ratio IC50 (Plasmodium falciparum K1 [5]) | Ratio IC50 [6] | Ratio IC50 [7] | Ratio IC50 [8] | Ratio IC50 [9] | Ratio IC50 [10] | Activity (Plasmodium falciparum [11]) | Activity (Plasmodium falciparum [12]) | Activity (Plasmodium falciparum [13]) | Activity (Plasmodium falciparum [14]) | Activity (Plasmodium falciparum [15]) | Activity (Plasmodium falciparum [16]) | Activity (Plasmodium falciparum [17]) | Activity (Plasmodium falciparum [18]) | Activity (Plasmodium falciparum [19]) | Ratio IC50 [20] | also measured
Ic1ccccc1CN[C@@H]1C2CCN(CC2)[C@@H]1C(c1ccccc1)c1ccccc1 | 80.5 | 1.07 | 1.09 | 0.59 | 0.26 | 0.37 | 0.2 | 0.26 | 0.28 | 0.27 | inactive | inactive | inactive | inactive | inactive | inactive | inactive | inactive | inactive | 3.4 | Ratio IC50 [21]: 5; IC50 (TAMH): 17200 nM; selectivity ratio [22]: 175; solubility kinetic at 24 h [23]: 31 µg/mL (≈ 61 µM); Papp at 6 h [24]: 10.4 ×10⁻⁶ cm/s; Papp at 16 h [25]: 8.24 ×10⁻⁶ cm/s; EC50 [26]: 98 nM
CN1CCN(C2Cc3ccccc3Sc3ccc(Cl)cc32)CC1 (stereo unspecified) [CLOROTEPINE] | 82.8 | 1.07 | 1.04 | 1.12 | 0.94 | 0.98 | 0.87 | 1.05 | 1.09 | 0.87 | inactive | inactive | inactive | inactive | inactive | inactive | inactive | inactive | inactive | 6.4 | Ratio IC50 [21]: 18.1; solubility kinetic at 24 h [23]: 34.9 µg/mL (≈ 101 µM); EC50 [26]: 1270 nM
NC(=O)C(CCN1CCC(O)(c2ccc(Cl)cc2)CC1)(c1ccccc1)c1ccccc1 | 73.5 | 1.23 | 1.06 | 1.25 | 0.89 | 1.16 | 0.91 | 0.94 | 1.01 | 0.96 | inactive | inactive | inactive | inactive | inactive | inactive | inactive | inactive | inactive | 6.2 | Ratio IC50 [21]: 14.8; EC50 [27]: 482 nM; IC50 (TAMH): 101000 nM; IC50 [28]: 45200 nM; selectivity ratio [22]: 210; selectivity ratio [29]: 94; solubility kinetic at 24 h [23]: > 450 µg/mL; Papp at 6 h [24]: 0.65 ×10⁻⁶ cm/s; Papp at 16 h [25]: 1.78 ×10⁻⁶ cm/s
CN1CCN(C2Cc3ccccc3Sc3ccccc32)CC1 (stereo unspecified) |  |  |  |  |  |  |  |  |  |  |  |  |  |  |  |  |  |  |  |  | solubility [30]: Insoluble
CC(C)(C)OC(=O)N1CCN(C2Cc3ccccc3Sc3ccccc32)CC1 (stereo unspecified) |  |  |  |  |  |  |  |  |  |  |  |  |  |  |  |  |  |  |  |  | solubility [30]: Insoluble
CN(C)C(=O)C(CCN1CCC(O)(c2ccc(Cl)cc2)CC1)(c1ccccc1)c1ccccc1 [LOPERAMIDE] | 87.6 | 1.08 | 1.04 | 0.59 | 0.74 | 0.82 | 0.64 | 0.75 | 0.79 | 0.64 | inactive | inactive | inactive | inactive | inactive | inactive | inactive | inactive | inactive | 3.4 | Ratio IC50 [21]: 14; Kinetic_solubility ([23]; buffer, pH 7.4, 24 h): 410 µg/mL; Papp at 6 h [24]: 16 ×10⁻⁶ cm/s; Papp at 16 h [25]: 12.5 ×10⁻⁶ cm/s; EC50 [26]: 685 nM
